According to PubChem BioAssay AID588836 (Broad Institute, 2011):
Active and inactive are the calls of the source. How the calls were made is not given here.

Molecular target: Scavenger receptor class B member 1 (Mus musculus) (UniProt Q61009)
Test: wild-type mSR-BI cholesteryl ester uptake blockade – wild-type cells, scintillation, powder samples, orthogonal assay for SR-BI HDL uptake inhibitor project, late-stage follow-up (AID 588836)
Settings: CHO mSR-BI cells, [3H]cholesteryl ester HDL uptake, at 1 µM, hits give low values
In short: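 Material: LDL-receptor-deficient CHO cells overexpressing mouse SR-BI. Medium: Ham's F12K medium with 0.5% fatty-acid-free BSA. Probe or stimulus: HDL labeled with [3H]cholesteryl ester. Dosing: compound with 0.5% DMSO. Times: 1 h pretreatment plus 2 h uptake at 37 °C. Technique: liquid scintillation counting of cell-associated [3H]cholesteryl ester.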

Chain of Scavenger receptor class B member 1 (Mus musculus) (Q61009 whole entry, looked up): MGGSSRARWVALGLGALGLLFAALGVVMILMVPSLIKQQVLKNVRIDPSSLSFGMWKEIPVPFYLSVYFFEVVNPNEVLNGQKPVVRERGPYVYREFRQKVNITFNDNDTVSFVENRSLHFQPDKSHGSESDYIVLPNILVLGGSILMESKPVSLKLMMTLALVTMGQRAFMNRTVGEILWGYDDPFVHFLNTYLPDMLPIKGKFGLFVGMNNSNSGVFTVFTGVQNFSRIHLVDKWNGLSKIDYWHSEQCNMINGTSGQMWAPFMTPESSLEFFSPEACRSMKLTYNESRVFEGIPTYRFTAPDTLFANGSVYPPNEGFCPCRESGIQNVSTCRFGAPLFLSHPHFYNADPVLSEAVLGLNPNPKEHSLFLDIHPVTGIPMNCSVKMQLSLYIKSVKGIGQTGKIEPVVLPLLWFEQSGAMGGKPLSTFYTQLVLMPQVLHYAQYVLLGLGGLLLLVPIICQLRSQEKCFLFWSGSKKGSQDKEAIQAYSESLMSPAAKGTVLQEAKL

SMILES | HDL cholesterol uptake
CCC(=O)N1CCc2cc(-c3csc(NC(=O)c4ccco4)n3)ccc21 | 52.6%
CCOC(=O)N1CCC(NC(=O)c2ccc3c(c2)N(Cc2ccc(F)cc2)CCS3)CC1 | 45.9%
O=C(Nc1ccc(Cl)cc1C(=O)c1ccc(Cl)cc1)c1cc(Br)ccc1NS(=O)(=O)c1ccc(Cl)cc1 | 85.2% (inactive)
COc1ccc(-c2nnn(CC(=O)N(C3CCCCC3)C(C)C(=O)NC3CCCC3)n2)cc1OC (stereo not given) | 48.9%
Cc1ccc2oc(-c3cccc(NC(=O)c4cc(-n5cnnc5)ccc4Cl)c3)nc2c1 | 54.8%
